Measurements taken from ChEMBL document CHEMBL1132163 (Bioorg Med Chem Lett, 1999).

Key:
[1] = target: T1, Cyclin-dependent kinase 1 (Homo sapiens, UniProt P06493); assay: Inhibition of cyclin-dependent kinase 1 (CDK1) (Not active)
[2] = target: T1, Cyclin-dependent kinase 1; assay: Inhibitory activity against cyclin-dependent kinase 1 (CDK1) was determined
[3] = Inhibition of human bladder carcinoma T24 cell proliferation; type: functional, cell-based, T-24
In short: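 T24 cells seeded 1.5 x 10^3/well, attached overnight (16-18h), washed with serum-free medium, exposed to serial drug dilutions 4-5 days (≥2-3 control divisions); duplicates per concentration. Fixed 3.3% glutaraldehyde, methylene blue 0.05% stain, eluted 3% HCl, OD 665nm.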

[4] = target: cAMP-dependent protein kinase (PKA) (Homo sapiens, UniProt P22694+P17612+P22612); assay: Inhibition of Protein kinase A; type: protein assay
[5] = target: T2, Epidermal growth factor receptor (Homo sapiens, UniProt P00533); assay: Inhibit of epidermal growth factor receptor (EGFR)
T2 sequence (P00533 whole entry): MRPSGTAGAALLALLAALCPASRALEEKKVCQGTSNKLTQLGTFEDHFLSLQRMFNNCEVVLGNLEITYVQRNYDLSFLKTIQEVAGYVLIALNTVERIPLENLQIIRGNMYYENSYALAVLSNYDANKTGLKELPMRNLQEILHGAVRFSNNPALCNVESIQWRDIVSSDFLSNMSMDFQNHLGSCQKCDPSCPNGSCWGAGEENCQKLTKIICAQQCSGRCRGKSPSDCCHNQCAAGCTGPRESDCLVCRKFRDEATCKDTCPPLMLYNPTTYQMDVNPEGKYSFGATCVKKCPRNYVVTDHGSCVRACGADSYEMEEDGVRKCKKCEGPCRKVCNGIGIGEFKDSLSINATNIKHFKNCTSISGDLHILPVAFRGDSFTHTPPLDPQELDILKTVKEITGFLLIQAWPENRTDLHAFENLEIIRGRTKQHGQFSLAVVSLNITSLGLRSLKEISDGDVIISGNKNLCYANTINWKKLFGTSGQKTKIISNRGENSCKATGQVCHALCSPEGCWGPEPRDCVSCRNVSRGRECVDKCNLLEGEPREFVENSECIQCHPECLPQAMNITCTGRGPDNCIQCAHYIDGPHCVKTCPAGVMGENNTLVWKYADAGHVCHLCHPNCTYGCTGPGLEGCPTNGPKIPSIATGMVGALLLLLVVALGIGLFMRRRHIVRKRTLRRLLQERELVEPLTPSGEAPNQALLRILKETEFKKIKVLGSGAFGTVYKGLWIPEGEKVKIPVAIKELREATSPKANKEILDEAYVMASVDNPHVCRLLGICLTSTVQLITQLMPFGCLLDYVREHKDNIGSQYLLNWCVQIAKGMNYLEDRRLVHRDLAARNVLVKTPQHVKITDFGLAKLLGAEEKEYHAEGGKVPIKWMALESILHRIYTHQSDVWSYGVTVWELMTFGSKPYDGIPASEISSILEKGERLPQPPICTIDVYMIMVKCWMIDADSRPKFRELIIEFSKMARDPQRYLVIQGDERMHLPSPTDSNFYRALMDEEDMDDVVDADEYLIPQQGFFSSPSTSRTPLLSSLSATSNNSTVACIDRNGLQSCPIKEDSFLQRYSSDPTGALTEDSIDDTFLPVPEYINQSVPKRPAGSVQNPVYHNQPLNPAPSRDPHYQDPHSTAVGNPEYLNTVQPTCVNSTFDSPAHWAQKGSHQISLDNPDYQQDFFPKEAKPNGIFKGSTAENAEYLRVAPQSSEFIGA

[6] = target: Protein kinase C alpha type (Homo sapiens, UniProt P17252); assay: Inhibition of Protein kinase C alpha
[7] = target: T2, Epidermal growth factor receptor; assay: Inhibition of epidermal growth factor receptor (EGFR) (inactive)

T1 sequence (P06493 whole entry): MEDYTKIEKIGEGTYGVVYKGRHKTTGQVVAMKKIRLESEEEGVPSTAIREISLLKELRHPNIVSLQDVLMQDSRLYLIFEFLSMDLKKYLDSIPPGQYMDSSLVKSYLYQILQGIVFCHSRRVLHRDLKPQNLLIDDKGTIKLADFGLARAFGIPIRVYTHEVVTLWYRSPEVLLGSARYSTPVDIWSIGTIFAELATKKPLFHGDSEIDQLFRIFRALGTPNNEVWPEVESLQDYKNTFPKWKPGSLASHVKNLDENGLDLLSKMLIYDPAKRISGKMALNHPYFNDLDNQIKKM

Compound: CCn1cnc2c(Nc3cccc(C#N)c3)nc(NCCO)nc21
- IC50 [1]: Not Active

Compound: CCn1cnc2c(Nc3ccc(F)cc3)nc(N[C@H]3CC[C@H](N)CC3)nc21
- IC50 [2]: 31 nM

Compound: CCn1cnc2c(Nc3cccc(F)c3)nc(NCCO)nc21
- IC50 [2]: 440 nM

Compound: CCn1cnc2c(Nc3cccc(C#N)c3)nc(N[C@H]3CC[C@H](O)CC3)nc21
- IC50 [2]: 28 nM

Compound: CCn1cnc2c(Nc3cccc(OC)c3)nc(N[C@H]3CC[C@@H](N)CC3)nc21
- IC50 [2]: 340 nM

Compound: CCn1cnc2c(Nc3ccc(F)cc3)nc(N[C@@H]3CCCC[C@@H]3N)nc21
- IC50 [2]: 150 nM

Compound: CCn1cnc2c(Nc3cccc(C(F)(F)F)c3)nc(NCCN)nc21
- IC50 [2]: 700 nM

Compound: CCn1cnc2c(Nc3cccc(F)c3)nc(N[C@H]3CC[C@@H](N)CC3)nc21
- IC50 [2]: 350 nM

Compound: CCn1cnc2c(Nc3cccc(C(F)(F)F)c3)nc(N[C@H]3CC[C@H](N)CC3)nc21
- IC50 [2]: 140 nM

Compound: CCn1cnc2c(Nc3ccc(F)cc3)nc(N[C@H]3CC[C@@H](N)CC3)nc21
- IC50 [2]: 100 nM

Compound: CCn1cnc2c(Nc3cccc(Cl)c3)nc(NCCN)nc21
- IC50 ([3]; Homo sapiens, T-24): 3160 nM
- IC50 [4]: 180000 nM
- IC50 [5]: > 100000 nM
- IC50 [2]: 80 nM
- IC50 [6]: 31500 nM

Compound: CCn1cnc2c(Nc3cccc(F)c3)nc(N[C@@H]3CCCC[C@@H]3N)nc21
- IC50 [2]: 250 nM

Compound: CCn1cnc2c(Nc3cccc(C(F)(F)F)c3)nc(N[C@H]3CC[C@@H](N)CC3)nc21
- IC50 [2]: 290 nM

Compound: CCn1cnc2c(Nc3cccc(F)c3)nc(N[C@H]3CC[C@H](O)CC3)nc21
- IC50 [2]: 32 nM

Compound: CCn1cnc2c(Nc3ccc(F)cc3)nc(N[C@H]3CC[C@H](O)CC3)nc21
- IC50 [2]: 40 nM

Compound: CCn1cnc2c(Nc3cccc(OC)c3)nc(N[C@@H]3CCCC[C@@H]3N)nc21
- IC50 [2]: 230 nM

Compound: CCn1cnc2c(Nc3cccc(C#N)c3)nc(NCCN)nc21
- IC50 [2]: 560 nM

Compound: CCn1cnc2c(Nc3ccc(F)cc3)nc(NCCN)nc21 [listing 1 of 2 here]
- IC50 [2]: 450 nM

Compound: CCn1cnc2c(Nc3cccc(Cl)c3)nc(N3CCCCC3CO)nc21 (stereo not drawn)
- IC50 ([3]; Homo sapiens, T-24): 3650 nM
- IC50 [2]: 39 nM

Compound: CCn1cnc2c(Nc3cccc(C(F)(F)F)c3)nc(N[C@@H]3CCCC[C@@H]3N)nc21
- IC50 [2]: 310 nM

Compound: CCn1cnc2c(Nc3cccc(OC)c3)nc(N[C@H]3CC[C@H](N)CC3)nc21
- IC50 [2]: 160 nM

Compound: CCn1cnc2c(Nc3cccc(C#N)c3)nc(N[C@H]3CC[C@@H](N)CC3)nc21
- IC50 [2]: 350 nM

Compound: CCn1cnc2c(Nc3cccc(Cl)c3)nc(N[C@H]3CC[C@@H](O)CC3)nc21
- IC50 ([3]; Homo sapiens, T-24): 830 nM

Compound: CCn1cnc2c(Nc3cccc(Cl)c3)nc(N[C@H]3CC[C@H](O)CC3)nc21
- IC50 [2]: 30 nM

Compound: CCn1cnc2c(Nc3cccc(C#N)c3)nc(N[C@@H]3CCCC[C@@H]3N)nc21
- IC50 [2]: 350 nM

Compound: CCn1cnc2c(Nc3cccc(C(F)(F)F)c3)nc(NCCO)nc21
- IC50 [1]: Not Active

Compound: CCn1cnc2c(Nc3cccc(F)c3)nc(N[C@H]3CC[C@H](N)CC3)nc21
- IC50 [2]: 150 nM

Compound: CCn1cnc2c(Nc3cccc(OC)c3)nc(NCCN)nc21
- IC50 ([3]; Homo sapiens, T-24): 9900 nM
- IC50 [2]: 550 nM

Compound: CCn1cnc2c(Nc3cccc(Cl)c3)nc(N3CCC[C@@H]3CO)nc21
- IC50 ([3]; Homo sapiens, T-24): 6710 nM
- IC50 [4]: > 500000 nM
- IC50 [7]: Not Active
- IC50 [2]: 80 nM
- IC50 [6]: 38500 nM

Compound: CCn1cnc2c(Nc3cccc(Cl)c3)nc(NCCO)nc21
- IC50 ([3]; Homo sapiens, T-24): 17500 nM
- IC50 [2]: 330 nM

Compound: CCn1cnc2c(Nc3ccc(F)cc3)nc(NCCO)nc21
- IC50 [2]: 380 nM

Compound: CCn1cnc2c(Nc3cccc(Cl)c3)nc(N[C@H]3CC[C@H](N)CC3)nc21
- IC50 [2]: 39 nM

Compound: CCn1cnc2c(Nc3cccc(OC)c3)nc(N[C@H]3CC[C@H](O)CC3)nc21
- IC50 [2]: 90 nM

Compound: CCn1cnc2c(Nc3cccc(C(F)(F)F)c3)nc(N[C@H]3CC[C@H](O)CC3)nc21
- IC50 [2]: 28 nM

Compound: CCn1cnc2c(Nc3cccc(Cl)c3)nc(N[C@H]3CCC[C@@H](N)C3)nc21
- IC50 ([3]; Homo sapiens, T-24): 1500 nM
- IC50 [4]: 150000 nM
- IC50 [2]: 120 nM
- IC50 [6]: 6000 nM

Compound: CCn1cnc2c(Nc3cccc(Cl)c3)nc(N3CCC[C@@H]3CN)nc21
- IC50 ([3]; Homo sapiens, T-24): 2350 nM
- IC50 [2]: 41 nM

Compound: CCn1cnc2c(Nc3ccc(OC)cc3)nc(NCCN)nc21
- IC50 [2]: 550 nM

Compound: CCn1cnc2c(Nc3cccc(OC)c3)nc(NCCO)nc21
- IC50 [2]: 1000 nM

Compound: CCn1cnc2c(Nc3cccc(C#N)c3)nc(N[C@H]3CC[C@H](N)CC3)nc21
- IC50 [2]: 85 nM

Compound: CCn1cnc2c(Nc3cccc(F)c3)nc(NCCN)nc21 [listing 1 of 2 here]
- IC50 [2]: 600 nM

Compound: CCn1cnc2c(Nc3cccc(C(F)(F)F)c3)nc(NCCN)nc21.Cl
- IC50 ([3]; Homo sapiens, T-24): 6080 nM
- IC50 [4]: 500000 nM
- IC50 [5]: > 10000 nM
- IC50 [2]: 700 nM
- IC50 [6]: 50000 nM

Compound: CCn1cnc2c(Nc3cccc(F)c3)nc(NCCN)nc21 [listing 2 of 2 here]
- IC50 ([3]; Homo sapiens, T-24): 6500 nM
- IC50 [2]: 600 nM

Compound: CCn1cnc2c(Nc3ccc(F)cc3)nc(NCCN)nc21 [listing 2 of 2 here]
- IC50 ([3]; Homo sapiens, T-24): 8300 nM
- IC50 [2]: 450 nM

Compound: CCn1cnc2c(Nc3cccc(C#N)c3)nc(NCCN)nc21.Cl
- IC50 ([3]; Homo sapiens, T-24): 5240 nM
- IC50 [4]: > 500000 nM
- IC50 [5]: > 10000 nM
- IC50 [2]: 560 nM
- IC50 [6]: 78000 nM

Compound: CCn1cnc2c(Nc3cccc(Cl)c3)nc(N[C@H]3CC[C@@H](N)CC3)nc21 (stereo in doubt)
- IC50 [2]: 140 nM

Compound: CCn1cnc2c(Nc3cccc(Cl)c3)nc(N[C@@H]3CCCC[C@@H]3N)nc21 (stereo in doubt)
- IC50 [2]: 31 nM

Compound: CCn1cnc2c(Nc3cccc(Cl)c3)nc(N[C@@H]3CCCC[C@@H]3N)nc21 (stereo in doubt; 12)
- IC50 ([3]; t-24): 1350 nM
- IC50 [4]: 335000 nM
- IC50 [5]: 2000 nM
- IC50 [2]: 110 nM
- IC50 [6]: 30000 nM

Compound: CCn1cnc2c(Nc3cccc(Cl)c3)nc(N[C@@H]3CCCC[C@@H]3N)nc21 (stereo in doubt; 13)
- IC50 ([3]; t-24): 480 nM
- IC50 [4]: 150000 nM
- IC50 [5]: 5100 nM
- IC50 [2]: 25 nM
- IC50 [6]: 13500 nM

Compound: CCn1cnc2c(Nc3cccc(Cl)c3)nc(N[C@H]3CC[C@@H](N)CC3)nc21 (stereo in doubt; 15)
- IC50 ([3]; Homo sapiens, T-24): 540 nM
- IC50 [2]: 39 nM
